Source: ChEMBL document CHEMBL2311535, “Development of second-generation indole-based dynamin GTPase inhibitors” (J Med Chem, 2013)

Experiments:
[1] = Selectivity ratio of IC50 for sheep dyn1 receptor to IC50 for rat dyn2 receptor
Outline: (§1)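 Normalized conditions: 50 nM sheep brain dynI or recombinant His6 full-length rat dynII (Sf21-expressed) was preincubated with 10 μg/mL PS for 15 min at RT. Reactions then ran in Tris/NaCl/Mg²⁺/Tween buffer pH 7.4 with leupeptin, AEBSF, 300 μM GTP and compound at 37 °C, 800 rpm: 10 min for dynI, 90 min for dynII. They were stopped with EDTA, and Pi was read by malachite green. Selectivity is the ratio of the two IC50s.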

[2] = Inhibition of sheep full length dyn1 using phosphatidylserine as substrate after 10 mins by malachite green GTPase assay in presence of GTP; parameters: species or system Ovis aries; outline: as §1
Dynamin-2 = target: T1, Dynamin-2 (Rattus norvegicus, UniProt P39052); experiment: Inhibition of rat full length His6-tagged dyn2 using phosphatidylserine as substrate after 90 mins by malachite green GTPase assay in presence of GTP; outline: as §1
T1 sequence (P39052 whole entry): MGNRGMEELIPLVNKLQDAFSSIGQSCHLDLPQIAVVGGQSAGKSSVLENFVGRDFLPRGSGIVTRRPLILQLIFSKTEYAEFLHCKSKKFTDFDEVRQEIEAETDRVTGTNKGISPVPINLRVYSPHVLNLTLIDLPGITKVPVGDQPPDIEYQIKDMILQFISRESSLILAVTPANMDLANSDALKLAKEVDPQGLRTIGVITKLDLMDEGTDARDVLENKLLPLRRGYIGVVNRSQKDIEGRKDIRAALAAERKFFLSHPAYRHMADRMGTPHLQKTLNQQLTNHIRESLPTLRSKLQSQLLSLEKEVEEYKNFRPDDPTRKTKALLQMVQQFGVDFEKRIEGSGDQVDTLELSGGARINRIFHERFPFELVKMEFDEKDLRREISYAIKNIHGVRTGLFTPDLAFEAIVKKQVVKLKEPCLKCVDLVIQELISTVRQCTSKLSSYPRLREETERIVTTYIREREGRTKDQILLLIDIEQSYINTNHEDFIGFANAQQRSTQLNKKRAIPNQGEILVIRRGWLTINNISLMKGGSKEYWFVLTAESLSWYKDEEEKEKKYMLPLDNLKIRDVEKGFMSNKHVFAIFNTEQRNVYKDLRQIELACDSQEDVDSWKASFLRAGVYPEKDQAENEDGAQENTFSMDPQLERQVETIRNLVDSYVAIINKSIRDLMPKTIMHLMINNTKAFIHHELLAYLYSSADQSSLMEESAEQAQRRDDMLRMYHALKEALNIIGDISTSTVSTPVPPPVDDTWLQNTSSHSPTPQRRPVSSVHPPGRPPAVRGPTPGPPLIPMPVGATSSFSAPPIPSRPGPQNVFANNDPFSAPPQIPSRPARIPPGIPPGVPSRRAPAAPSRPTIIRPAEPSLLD

HeLa = experiment: Cytotoxicity against human HeLa cells at 30 uM after 8 hrs by trypan blue exclusion assay; assay type: cell-based
Outline: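 HeLa cells were treated with compound or vehicle (0.5% DMSO) for 8 h. Floating and adherent cells were pooled. Viability and membrane integrity were scored by Trypan Blue exclusion on an automated viability analyzer. Cytotoxicity (%) was normalized to drug/media background.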

[3] = Inhibition of sheep dyn1 after 30 mins by malachite green GTPase assay in presence of GTP; parameters: species or system Ovis aries
Outline: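 Compound (≤3% DMSO) was present for 30 min at 37 °C, shaking. The reaction was stopped with EDTA, Pi read by malachite green at 650 nm against a phosphate standard.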

| Structure (SMILES) | IC50 (Dynamin-2) | IC50 ([3]; read-out: IC50) | other results |
| --- | --- | --- | --- |
| CCCCCCCCNC(=O)/C(C#N)=C/c1cn(CCCN(C)C)c2ccccc12 | 16 µM | 1.3 µM | Ratio IC50 [1]: 2.3; IC50 [2]: 6.9 µM; Activity (HeLa): 80% |
| CCCCCCCCNC(=O)/C(C#N)=C/c1cn(CC(O)CN2CCOCC2)c2ccccc12 (centres undefined) |  | 18 µM |  |
| CCCCCCCCNC(=O)/C(C#N)=C/c1cn(CC(=O)Nc2ccc3c(c2)OCO3)c2ccccc12 |  |  | IC50 [3]: Not Active |
| CCCCCCCCCCNCc1cn(CCCN(C)C)c2ccccc12 | 7.5 µM |  |  |
| CCCCCCCCNCc1cn(CCCN(C)C)c2ccccc12 |  | 2.3 µM |  |
